How the values were obtained:
L1210 [1] = assay: Antitumor activity in the mice with intraperitoneal implanted L1210 lymphoid leukemia at the dose 50 mg/kg/day x 5 was determined as Survival time in days; Range is 15-42 days; type: functional, Mus musculus
In short: (§1)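 Female C3D2F1/J mice (C3H/HeJ × DBA/2J), groups of six to eight, average weight 25 g. Each mouse got 1 × 10^6 L1210 ascites cells ip, taken from DBA/2Ha donor mice bearing 3-5 day tumors. Compound was dissolved in 0.154 N NaOH and neutralized with 0.154 N HCl (final 0.9% NaCl). Dosed ip daily ×5, starting 24 h after implant. Recorded body weight change on day 8, survival range, median survival and 30-day survivors. ILS = (T/C − 1) × 100.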

L1210 [2] = assay: Antitumor activity in the mice with intraperitoneal implanted L1210 lymphoid leukemia at the dose 25 mg/kg/day x 5 was determined as percentage increase in the life span as compared with control tumor bearers; type: functional; details: Mus musculus, L1210, ip; in short: as §1
L1210 [3] = assay: In Vitro evaluation for the antiproliferative activity by observing the growth inhibition of L1210 lymphoid leukemia cells in culture at 72 hour; type: functional, Mus musculus
In short: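 Growth of L1210 lymphoid leukemia cells in culture measured by Trypan blue exclusion of viable cells after 72 h of drug exposure. ED50 is the concentration giving 50% growth inhibition. In some runs the compound was first preincubated in medium at 37 °C for 24 or 48 h before the assay.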

L1210 [4] = assay: Antitumor activity in mice with intraperitoneal implanted L1210 lymphoid leukemia at the dose 75 mg/kg/day x 5 was determined as weight change (g/mouse) on 8th day; type: functional
In short: (§2)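 C3D2F1/J female mice (C3H/HeJ × DBA/2J), groups of six to eight, average 25 g, inoculated ip with 1 × 10^6 L1210 ascites cells taken from DBA/2Ha donor mice carrying 3-5 day tumors. Compound dissolved in 0.154 N NaOH, then neutralized with 0.154 N HCl to give 0.9% NaCl. Given ip daily for 5 consecutive days starting 24 h after implantation. Body weight change per mouse recorded on day 8.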

L1210 [5] = assay: Antitumor activity in mice with intraperitoneal implanted L1210 lymphoid leukemia at the dose 25 mg/kg/day x 5 was determined as weight change (g/mouse) on 8th day; type: functional; in short: as §2
L1210 [6] = assay: Antitumor activity in the mice with intraperitoneal implanted L1210 lymphoid leukemia at the dose 50 mg/kg/day x 5 was determined and number of animals survived on 30 th day were reported; 2/8; type: functional, Mus musculus; in short: as §1
L1210 [7] = assay: Antitumor activity in the mice with intraperitoneal implanted L1210 lymphoid leukemia at the dose of 75 mg/kg/day x 5 was determined as mean survival of treated group compared to untreated; 17/8.5; type: functional, Mus musculus
L1210 [8] = assay: Antitumor activity in the mice with intraperitoneal implanted L1210 lymphoid leukemia at the dose 50 mg/kg/day x 5 was determined as percentage increase in the life span as compared with control tumor bearers; type: functional; details: Mus musculus, L1210, ip
In short: (§3)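 C3D2F1/J female mice (C3H/HeJ female × DBA/2J male), groups of six to eight, average weight 25 g. Inoculated ip with 1 × 10^6 L1210 ascites cells taken from DBA/2Ha donor mice bearing 3-5 day old tumors. Compounds were dissolved in 0.154 N NaOH, neutralized with 0.154 N HCl (final 0.9% NaCl), and given ip daily for 5 days from 24 h post-implant. Median survival T/C; ILS = (T/C − 1) × 100; 30-day survivors counted.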

L1210 [9] = assay: Antitumor activity in the mice with intraperitoneal implanted L1210 lymphoid leukemia at the dose 25 mg/kg/day x 5 was determined as Survival time in days; Range is 14-18 days; type: functional, Mus musculus; in short: as §1
L1210 [10] = assay: Antitumor activity in the mice with intraperitoneal implanted L1210 lymphoid leukemia at the dose of 25 mg/kg/day x 5 was determined as mean survival of treated group compared to untreated; 16.5/8.5; type: functional, Mus musculus; in short: as §3
L1210 [11] = assay: Antitumor activity in the mice with intraperitoneal implanted L1210 lymphoid leukemia at the dose 75 mg/kg/day x 5 was determined as Survival time in days; Range is 12-21 days; type: functional, Mus musculus; in short: as §3
L1210 [12] = assay: Antitumor activity in the mice with intraperitoneal implanted L1210 lymphoid leukemia at the dose 75 mg/kg/day x 5 was determined as percentage increase in the life span as compared with control tumor bearers; type: functional; details: Mus musculus, L1210, ip; in short: as §3
L1210 [13] = assay: Antitumor activity in mice with intraperitoneal implanted L1210 lymphoid leukemia at the dose 50 mg/kg/day x 5 was determined as weight change (g/mouse) on 8th day; type: functional; in short: as §2
L1210 [14] = assay: Antitumor activity in the mice with intraperitoneal implanted L1210 lymphoid leukemia at the dose of 50 mg/kg/day x 5 was determined as mean survival of treated group compared to untreated; 24/8; type: functional, Mus musculus
L1210 [15] = assay: Antitumor activity in the mice with intraperitoneal implanted L1210 lymphoid leukemia at the dose 75 mg/kg/day x 5 was determined and number of animals survived on 30 th day were reported; 0/8; type: functional, Mus musculus; in short: as §3
L1210 [16] = assay: Antitumor activity in the mice with intraperitoneal implanted L1210 lymphoid leukemia at the dose 25 mg/kg/day x 5 was determined and number of animals survived on 30 th day were reported; 0/8; type: functional, Mus musculus; in short: as §1
L1210 [17] = assay: Antitumor activity in the mice with intraperitoneal implanted L1210 lymphoid leukemia at the dose 9.2 and 12.6 mg/kg/day x 5 was determined as Survival time in days; Range is 13-23 days; type: functional, Mus musculus; in short: as §3
L1210 [18] = assay: Antitumor activity in the mice with intraperitoneal implanted L1210 lymphoid leukemia at the dose of 19.1 and 26 mg/kg/day x 5 was determined as mean survival of treated group compared to untreated; 10.5/10; type: functional, Mus musculus; in short: as §3
L1210 [19] = assay: Antitumor activity in the mice with intraperitoneal implanted L1210 lymphoid leukemia at the dose 9.2 and 12.6 mg/kg/day x 5 was determined and number of animals survived on 30 th day were reported; 0/6; type: functional, Mus musculus; in short: as §3
L1210 [20] = assay: Antitumor activity in the mice with intraperitoneal implanted L1210 lymphoid leukemia at the dose 9.2 and 12.6 mg/kg/day x 5 was determined as percentage increase in the life span as compared with control tumor bearers; type: functional, Mus musculus; in short: as §3
L1210 [21] = assay: Antitumor activity in the mice with intraperitoneal implanted L1210 lymphoid leukemia at the dose 19.1 and 26 mg/kg/day x 5 was determined as Survival time in days; Range is 9-12 days; type: functional, Mus musculus; in short: as §1
L1210 [22] = assay: Antitumor activity in mice with intraperitoneal implanted L1210 lymphoid leukemia at the dose 9.2 and 12.6 mg/kg/day x 5 was determined as weight change (g/mouse) on 8th day; type: functional; in short: as §1
L1210 [23] = assay: Antitumor activity in the mice with intraperitoneal implanted L1210 lymphoid leukemia at the dose 19.1 and 26 mg/kg/day x 5 was determined and number of animals survived on 30 th day were reported; 0/8; type: functional, Mus musculus; in short: as §1
L1210 [24] = assay: Antitumor activity in mice with intraperitoneal implanted L1210 lymphoid leukemia at the dose 19.1 and 26 mg/kg/day x 5 was determined as weight change (g/mouse) on 8th day; type: functional; in short: as §1
L1210 [25] = assay: Antitumor activity in the mice with intraperitoneal implanted L1210 lymphoid leukemia at the dose of 9.2 and 12.6 mg/kg/day x 5 was determined as mean survival of treated group compared to untreated; 16.5/11; type: functional, Mus musculus
L1210 [26] = assay: Antitumor activity in the mice with intraperitoneal implanted L1210 lymphoid leukemia at the dose 19.1 and 26 mg/kg/day x 5 was determined as percentage increase in the life span as compared with control tumor bearers; type: functional, Mus musculus; in short: as §1

## C[C@]12C[C@H](O)[C@H]3[C@@H](CCC4=CC(=O)CC[C@@]43C)[C@@H]1CC[C@@H]2C(=O)COP(=O)(O)OC[C@H]1O[C@@H](n2ccc(N)nc2=O)[C@@H](O)[C@@H]1O
L1210 [1]
  Survival time: 15 days
L1210 [2]
  ILS at 25 mg/kg/day: 94%
L1210 [3]
  ED 50: 90 nM
L1210 [4]
  Weight change: -0.59 g mouse-1
L1210 [5]
  Weight change: 0.06 g mouse-1
L1210 [6]
  Survivors: 2
L1210 [7]
  T/C: 17
L1210 [8]
  ILS at 50 mg/kg/day: 200%
L1210 [9]
  Survival time: 14 days
L1210 [10]
  T/C: 16.5
L1210 [11]
  Survival time: 12 days
L1210 [12]
  ILS at 75 mg/kg/day: 100%
L1210 [13]
  Weight change: -1.24 g mouse-1
L1210 [14]
  T/C: 24
L1210 [15]
  Survivors: 0
L1210 [16]
  Survivors: 0

## C[C@]12CC[C@H]3[C@@H](CCC4=CC(=O)CC[C@@]43C)[C@@H]1CC[C@@H]2C(=O)O.Nc1ccn([C@@H]2O[C@H](CO)[C@@H](O)[C@@H]2O)c(=O)n1
L1210 [17]
  Survival time: 13 days
L1210 [18]
  T/C: 10.5
L1210 [19]
  Survivors: 0
L1210 [20]
  ILS: 50%
L1210 [21]
  Survival time: 9 days
L1210 [22]
  Weight change: -3.58 g mouse-1
L1210 [23]
  Survivors: 0
L1210 [24]
  Weight change: -4.25 g mouse-1
L1210 [25]
  T/C: 16.5
L1210 [26]
  ILS: 5%

Source: ChEMBL document CHEMBL1121364, “Nucleoside conjugates as potential antitumor agents. 3. Synthesis and antitumor activity of 1-(beta-D-arabinofuranosyl)cytosine conjugates of corticosteroids” (1980)
